Data set [1] is described as follows: Solubility in serum (unknown origin). It counts as ADME.
Data set [2] concerns Oocyte. The data set is described as follows: Induction of immature stage VI Xenopus oocyte maturation assessed as spontaneous maturation measured as germinal vesicle (nuclear) breakdown at 100 uM after overnight incubation. The format is functional, cell-based. In a few lines: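 Isolated Xenopus oocytes (20 per well) incubated overnight with compound in DMSO at 100 μM final, no progesterone. The next morning, GVBD is scored as a white spot at the animal pole. Rate is expressed relative to DMSO controls, where 2.0 means spontaneous maturation.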

In data set [3] the test system is Oocyte. The data set is described as follows: Induction of immature stage VI Xenopus oocyte maturation assessed as stimulation of progesterone-mediated maturation measured as germinal vesicle (nuclear) breakdown after overnight incubation. It counts as functional, cell-based. The conditions noted are these: Xenopus laevis.
Data set [4] deals with CCRF-CEM. As to the kind of experiment: Anticancer activity against human CCRF-CEM cells assessed as growth inhibition at 10^-5 M. The format is functional. The settings on record: read-out: GI. In a few lines:
(§1)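 NCI-60 human tumour cell line panel screened at a single concentration of 10^-5 M; value is percent growth inhibition relative to untreated growth.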

Data set [5] can be described thus: Anticancer activity against human MOLT4 cells assessed as growth inhibition at 10^-5 M. The conditions noted are these: MOLT-4, read-out: GI. The format is functional. The gist of the method: as §1
Data set [6] concerns K562. The data set is described as follows: Anticancer activity against human K562 cells assessed as growth inhibition at 10^-5 M. It counts as functional. The conditions noted are these: read-out: GI. In a few lines: as §1
The test system of data set [7] is MCF7. The data set is described as follows: Anticancer activity against human MCF7 cells assessed as growth inhibition at 10^-5 M. The format is functional. The conditions noted are these: read-out: GI. In a few lines:
as §1

In data set [8] the test system is HL-60(TB). As to the kind of experiment: Anticancer activity against human HL-60(TB) cells assessed as growth inhibition at 10^-5 M. The format is functional. The conditions noted are these: read-out: GI. The gist of the method:
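NCI 60 panel initial screen at a single concentration of 10^-5 M. Value is reported as percent growth inhibition of the cell line.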

In data set [9] the test system is Xenopus. As to the kind of experiment: Induction of progesterone-independent of MPF activation in immature stage VI Xenopus oocyte by Western blot analysis. The gist of the method: (§2)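 Oocytes treated with DMSO or compound without progesterone, harvested when 50% of treated oocytes completed GVBD, sorted by GVBD status. Lysates run on 10% gel and blotted with phospho-MAPK Thr202/Tyr204 and phospho-Cdc2 Tyr15 antibodies (1:1000), with tubulin as loading control. MPF activation read as Cdc2 dephosphorylation.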

In data set [10] the test system is Xenopus. As to the kind of experiment: Induction of progesterone-independent of MAPK activation in immature stage VI Xenopus oocyte by Western blot analysis. The gist of the method: as §2
Background: A western blot detects proteins with antibodies after separation by electrophoresis.

Data set [11] can be described thus: Anticancer activity against human PC3 cells assessed as growth inhibition at 10^-5 M. The settings on record: PC-3, read-out: GI. It counts as functional. The gist of the method: as §1
A short description of data set [12]: Anticancer activity against human RPMI8226 cells assessed as growth inhibition at 10^-5 M. The format is functional. The conditions noted are these: RPMI-8226, read-out: GI. In a few lines: as §1
Data set [13] in a line: Anticancer activity against human BT549 cells assessed as growth inhibition at 10^-5 M. The format is functional. The conditions noted are these: BT-549, read-out: GI. In a few lines:
as §1

A word on the solubility: it is the concentration that dissolves in the medium under given conditions. Low readings indicate a poorly soluble substance, high ones a readily soluble substance. A word on the EC50: it is the concentration that produces a half-maximal response.

Each structure is given as a SMILES string. ≈ marks a conversion by molar mass, not a printed value. Calls of active or inactive are those of the source. The rule behind the calls is not given here.

In data set [1], `C=C1C(=O)O[C@@H]2C3O[C@]3(C)CC/C=C(\C)CC[C@@H]12` (stereo not given in full) registered a solubility of 169 µM (≈ 42 µg/mL).

Consider `C/C1=C\CC[C@@]2(C)O[C@@H]2[C@H]2OC(=O)/C(=C/c3ccccc3Br)[C@@H]2CC1`, for which the outcome in data set [2], in [9] and in [10] was Active. Also, the concentration for a half-maximal effect (EC50) in [3] is 6 µM. In addition, the inhibition of growth at 10 µM in [4] turned out to be 22.3%; in data set [5], 31.2%; in [6], 28.1%; in data set [7], 24.3%; in data set [8] it was 34.1%; in data set [11] it was 42.3%. Moreover, the inhibition of growth at 10 µM in data set [12] is 21.3%.

As for `C[C@@]12CC/C=C(/CO)CC[C@@H]3/C(=C\c4ccccc4Br)C(=O)O[C@@H]3[C@@H]1O2`, the result in [2] was Active. Also, the inhibition of growth at 10 µM was 28.5% in data set [4] and 24.2% in data set [13].

The record behind these values is ChEMBL document CHEMBL3352597, “Heck products of parthenolide and melampomagnolide-B as anticancer modulators that modify cell cycle progression” (Eur J Med Chem, 2014).
